From ChEMBL document CHEMBL5046221, “Identification of Pyrimidine-Based Lead Compounds for Understudied Kinases Implicated in Driving Neurodegeneration” (J Med Chem, 2022)

How the values were obtained:
[1] = biological target: BMP-2-inducible protein kinase (Homo sapiens, UniProt Q9NSY1); assay: Residual activity of human BMP2K at 1 uM using peptide as substrate incubated for 120 mins in presence of [gamma-33P-ATP] by radiometric scintillation assay relative to control
[2] = biological target: T1, MAP/microtubule affinity-regulating kinase 4 (Homo sapiens, UniProt Q96L34); assay: Displacement of tracer K5 from NLuc fused MARK4 (unknown origin) expressed in HEK293 cells by NanoBRET assay; format: cell-based
T1 sequence (Q96L34 whole entry): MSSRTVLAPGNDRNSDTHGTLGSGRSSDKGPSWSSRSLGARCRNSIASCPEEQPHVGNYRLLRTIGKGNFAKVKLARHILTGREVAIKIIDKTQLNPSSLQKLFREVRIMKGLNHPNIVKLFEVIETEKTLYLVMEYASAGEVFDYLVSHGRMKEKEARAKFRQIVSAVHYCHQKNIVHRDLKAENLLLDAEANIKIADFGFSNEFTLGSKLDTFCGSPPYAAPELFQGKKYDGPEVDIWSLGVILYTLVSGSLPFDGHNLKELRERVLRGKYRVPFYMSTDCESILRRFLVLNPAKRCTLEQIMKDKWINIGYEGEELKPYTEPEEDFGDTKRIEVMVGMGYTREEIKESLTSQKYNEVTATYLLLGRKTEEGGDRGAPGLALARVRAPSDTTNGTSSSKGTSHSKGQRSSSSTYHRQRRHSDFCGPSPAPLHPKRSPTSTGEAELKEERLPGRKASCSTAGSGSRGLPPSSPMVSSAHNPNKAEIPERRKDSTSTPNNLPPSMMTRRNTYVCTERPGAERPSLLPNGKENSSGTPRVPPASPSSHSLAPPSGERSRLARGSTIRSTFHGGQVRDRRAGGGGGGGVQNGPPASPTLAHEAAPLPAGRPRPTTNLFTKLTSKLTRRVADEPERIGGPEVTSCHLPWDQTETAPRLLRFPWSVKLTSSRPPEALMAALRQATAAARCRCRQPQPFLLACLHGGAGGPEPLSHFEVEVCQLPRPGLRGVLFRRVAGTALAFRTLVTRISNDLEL

[3] = biological target: T2, Serine/threonine-protein kinase 17A (Homo sapiens, UniProt Q9UEE5); assay: Displacement of tracer K9 from NLuc fused DRAK1 (unknown origin) expressed in HEK293 cells by NanoBRET assay; format: cell-based
T2 sequence (Q9UEE5 whole entry): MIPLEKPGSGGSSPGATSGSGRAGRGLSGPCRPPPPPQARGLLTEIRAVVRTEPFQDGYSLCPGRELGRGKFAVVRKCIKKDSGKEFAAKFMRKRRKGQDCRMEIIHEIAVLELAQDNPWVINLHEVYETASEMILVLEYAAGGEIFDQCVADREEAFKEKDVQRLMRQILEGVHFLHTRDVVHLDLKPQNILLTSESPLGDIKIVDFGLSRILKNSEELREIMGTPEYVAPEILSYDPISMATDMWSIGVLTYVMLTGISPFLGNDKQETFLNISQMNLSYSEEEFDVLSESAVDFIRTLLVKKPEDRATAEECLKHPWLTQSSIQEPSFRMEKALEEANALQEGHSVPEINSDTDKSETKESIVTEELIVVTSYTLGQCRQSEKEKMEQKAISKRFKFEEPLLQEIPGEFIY

[4] = Effective permeability in PBS at 7.4 incubated for 5 hrs by PAMPA analysis; format: ADME; conditions: pH 7.4, 5 h
Method in brief: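 PAMPA: DMSO stocks were diluted in PBS pH 7.4 and placed in the donor compartment, with PBS pH 7.4 in the acceptor, for 5 h. Both compartments were quantified by CLND against a calibration curve, with background nitrogen correction. Effective permeability was calculated from donor and acceptor concentrations using measured rather than assumed solubility.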

[5] = biological target: Serine/threonine-protein kinase SIK2 (Homo sapiens, UniProt Q9H0K1); assay: Inhibition of recombinant human SIK2 (1 to 276 residues) using KKKVSRSGLYRSPSMPENLNRPR as substrate measured after 40 mins in presence of [gamma33P]ATP by radiometric scintillation counting method
Method in brief: (§1)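 Eurofins radiometric kinase assay run at ATP equal to Km for each kinase. 9-point dose–response in duplicate gives the IC50.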

[6] = biological target: MAP/microtubule affinity-regulating kinase 3 (Homo sapiens, UniProt P27448); assay: Displacement of tracer K9 from NLuc fused MARK3 (unknown origin) expressed in HEK293 cells by NanoBRET assay; format: cell-based
[7] = biological target: T2, Serine/threonine-protein kinase 17A; assay: Inhibition of recombinant human DRAK1 using KKLNRTLSFAEPG as substrate after 40 mins in presence of [gamma-33ATP] by scintillation counting based radiometry assay
Method in brief: as §1

[8] = Kinetic solubility of compound in PBS at pH 7.4 incubated for 24 hrs by chemiluminscent nitrogen detection method; format: physicochemical; conditions: buffer, pH 7.4, 24 h
Method in brief: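 Filtrates were quantified by total chemiluminescent nitrogen determination against a calibration curve, with correction for background nitrogen from DMSO and medium.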

[9] = biological target: AP2-associated protein kinase 1 (Homo sapiens, UniProt Q2M2I8); assay: Inhibition of human AAK1 using peptide as substrate incubated for 120 mins in presence of [gamma-33ATP] by scintillation counting based radiometry assay
Method in brief: as §1

[10] = biological target: T3, Non-receptor tyrosine-protein kinase TYK2 (Homo sapiens, UniProt P29597); assay: Inhibition of human TYK2 (875 to end residues) using GGMEDIYFEFMGGKKK as substrate measured after 40 mins in presence of [gamma33P]ATP by radiometric scintillation counting method
Method in brief: (§2)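 Eurofins radiometric enzymatic assay with ATP at Km for each kinase. IC50 was derived from a 9-point dose–response curve run in duplicate.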

[11] = biological target: Serine/threonine-protein kinase 17B (Homo sapiens, UniProt O94768); assay: Inhibition of recombinant human DRAK2 using KKRPQRRYSNVF as substrate after 120 mins in presence of [gamma-33ATP] by scintillation counting based radiometry assay
Method in brief: as §2

[12] = biological target: T4, Serine/threonine-protein kinase TBK1 (Homo sapiens, UniProt Q9UHD2); assay: Displacement of tracer K5 from NLuc fused TBK1 (unknown origin) expressed in HEK293 cells by NanoBRET assay; format: cell-based
T4 sequence (Q9UHD2 whole entry): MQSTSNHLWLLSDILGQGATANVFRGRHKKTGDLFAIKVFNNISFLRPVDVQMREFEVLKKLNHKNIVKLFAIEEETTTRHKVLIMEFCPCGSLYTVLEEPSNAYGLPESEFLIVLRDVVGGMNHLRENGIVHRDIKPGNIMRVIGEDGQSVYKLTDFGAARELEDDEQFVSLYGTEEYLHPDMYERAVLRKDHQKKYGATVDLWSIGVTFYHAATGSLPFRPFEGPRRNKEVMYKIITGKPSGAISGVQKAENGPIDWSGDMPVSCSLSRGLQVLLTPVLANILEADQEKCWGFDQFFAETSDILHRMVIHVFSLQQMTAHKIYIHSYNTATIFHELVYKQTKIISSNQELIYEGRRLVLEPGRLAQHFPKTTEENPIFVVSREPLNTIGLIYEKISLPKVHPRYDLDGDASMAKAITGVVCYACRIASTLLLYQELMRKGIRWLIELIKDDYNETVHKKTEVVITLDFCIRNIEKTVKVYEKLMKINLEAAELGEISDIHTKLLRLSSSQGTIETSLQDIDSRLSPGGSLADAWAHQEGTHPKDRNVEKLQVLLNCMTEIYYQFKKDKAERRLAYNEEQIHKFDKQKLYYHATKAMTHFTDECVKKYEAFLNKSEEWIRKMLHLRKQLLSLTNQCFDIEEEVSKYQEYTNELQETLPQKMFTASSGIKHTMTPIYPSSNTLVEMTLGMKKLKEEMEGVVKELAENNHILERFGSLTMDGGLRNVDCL
Method in brief: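 HEK293 cells grown in DMEM with 10% FBS at 37 °C, 5% CO2. NanoBRET assay run in dose–response per manufacturer's protocol with tracer K-5 at 0.5 μM. SEM calculated for assays run more than once.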

[13] = biological target: MAP kinase-interacting serine/threonine-protein kinase 2 (Homo sapiens, UniProt Q9HBH9); assay: Inhibition of full length recombinant human MKNK2 using myelin basic protein as substrate incubated for 40 mins in presence of [gamma-33P-ATP] by radiometric scintillation assay
Method in brief: as §1

[14] = biological target: T3, Non-receptor tyrosine-protein kinase TYK2; assay: Inhibition of NanoLuc-fused TYK2 (unknown origin) expressed in HEK293 cells incubated for 2 hrs by NanoBRET assay; format: cell-based
Method in brief: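 Cellular NanoBRET target-engagement assays were run by Carna Biosciences to the manufacturer's protocol. Dose–response was in singlicate, with compounds tested at concentrations up to 10 μM.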

[15] = biological target: Tyrosine-protein kinase JAK2 (Homo sapiens) (UniProt O60674); assay: Inhibition of recombinant human JAK2 (808 to end residues) using KTFCGTPEYLAPEVRREPRILSEEEQEMFRDFDYIADWC as substrate at 1 uM incubated for 40 mins in presence of [gamma-33P-ATP] by radiometric scintillation assay relative to control
Method in brief: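 Eurofins radiometric kinase assay with ATP at Km for each kinase. Compound was tested at a single 1 μM concentration in duplicate, and the result is reported as percent of control.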

[16] = biological target: T5, Macrophage colony-stimulating factor 1 receptor (Homo sapiens, UniProt P07333); assay: Inhibition of recombinant human FMS (538 to end residues) using KKKSPGEYVNIEFG as substrate measured after 40 mins in presence of [gamma33P]ATP by radiometric scintillation counting method
Method in brief: as §1

[17] = biological target: T5, Macrophage colony-stimulating factor 1 receptor; assay: Inhibition of NanoLuc-fused CSF1R (unknown origin) expressed in HEK293 cells incubated for 2 hrs by NanoBRET assay; format: cell-based

T3 sequence (P29597 whole entry): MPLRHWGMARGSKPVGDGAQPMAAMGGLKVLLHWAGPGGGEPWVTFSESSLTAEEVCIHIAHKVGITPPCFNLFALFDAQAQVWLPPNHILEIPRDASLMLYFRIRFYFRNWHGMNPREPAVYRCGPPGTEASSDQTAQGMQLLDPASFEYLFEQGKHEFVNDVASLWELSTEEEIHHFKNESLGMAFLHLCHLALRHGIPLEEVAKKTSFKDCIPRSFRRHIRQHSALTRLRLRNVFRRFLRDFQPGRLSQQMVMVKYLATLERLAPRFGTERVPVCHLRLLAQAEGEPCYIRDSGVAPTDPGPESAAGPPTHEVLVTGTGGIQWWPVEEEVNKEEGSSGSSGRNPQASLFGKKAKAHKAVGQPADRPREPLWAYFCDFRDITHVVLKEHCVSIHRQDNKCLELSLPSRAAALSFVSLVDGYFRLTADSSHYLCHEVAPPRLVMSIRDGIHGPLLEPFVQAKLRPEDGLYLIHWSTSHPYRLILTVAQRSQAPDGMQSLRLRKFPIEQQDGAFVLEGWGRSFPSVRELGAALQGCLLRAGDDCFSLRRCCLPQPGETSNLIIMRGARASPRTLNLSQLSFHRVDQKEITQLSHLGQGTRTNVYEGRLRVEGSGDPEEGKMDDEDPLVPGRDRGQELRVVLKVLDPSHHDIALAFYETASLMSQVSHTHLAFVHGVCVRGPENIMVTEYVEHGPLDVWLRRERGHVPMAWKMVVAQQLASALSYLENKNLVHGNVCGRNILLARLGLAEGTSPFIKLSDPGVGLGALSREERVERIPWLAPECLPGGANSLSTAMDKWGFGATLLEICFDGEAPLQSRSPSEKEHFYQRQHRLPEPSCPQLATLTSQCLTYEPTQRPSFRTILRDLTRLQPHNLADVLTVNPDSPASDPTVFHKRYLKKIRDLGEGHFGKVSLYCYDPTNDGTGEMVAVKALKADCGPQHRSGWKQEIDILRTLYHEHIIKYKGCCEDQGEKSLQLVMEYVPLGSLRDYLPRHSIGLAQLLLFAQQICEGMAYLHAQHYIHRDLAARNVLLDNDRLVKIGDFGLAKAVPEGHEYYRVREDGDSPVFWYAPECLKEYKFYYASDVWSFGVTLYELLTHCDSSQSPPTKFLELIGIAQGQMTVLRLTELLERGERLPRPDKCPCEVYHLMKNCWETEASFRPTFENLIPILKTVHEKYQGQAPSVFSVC
MAP/microtubule affinity-regulating kinase 3, sequence (P27448 whole entry, the tested form may be a part): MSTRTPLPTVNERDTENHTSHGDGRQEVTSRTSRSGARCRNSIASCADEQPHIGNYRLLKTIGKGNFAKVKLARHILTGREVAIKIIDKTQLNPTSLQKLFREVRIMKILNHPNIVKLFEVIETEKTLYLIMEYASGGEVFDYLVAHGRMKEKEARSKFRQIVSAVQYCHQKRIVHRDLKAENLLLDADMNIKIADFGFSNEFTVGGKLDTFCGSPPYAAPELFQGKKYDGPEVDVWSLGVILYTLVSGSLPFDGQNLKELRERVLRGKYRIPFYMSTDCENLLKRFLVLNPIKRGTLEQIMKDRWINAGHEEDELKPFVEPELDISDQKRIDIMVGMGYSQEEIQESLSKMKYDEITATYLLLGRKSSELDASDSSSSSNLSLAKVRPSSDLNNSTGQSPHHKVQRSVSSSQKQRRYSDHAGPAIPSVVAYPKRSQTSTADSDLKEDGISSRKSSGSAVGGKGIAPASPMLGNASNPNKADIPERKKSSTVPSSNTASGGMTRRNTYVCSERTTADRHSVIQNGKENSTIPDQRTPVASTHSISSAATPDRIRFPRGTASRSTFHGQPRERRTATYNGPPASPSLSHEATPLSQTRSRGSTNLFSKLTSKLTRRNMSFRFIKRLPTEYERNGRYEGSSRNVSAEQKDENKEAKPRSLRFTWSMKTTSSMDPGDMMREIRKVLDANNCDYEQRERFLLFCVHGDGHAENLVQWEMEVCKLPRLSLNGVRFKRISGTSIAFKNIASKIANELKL
T5 sequence (P07333 whole entry): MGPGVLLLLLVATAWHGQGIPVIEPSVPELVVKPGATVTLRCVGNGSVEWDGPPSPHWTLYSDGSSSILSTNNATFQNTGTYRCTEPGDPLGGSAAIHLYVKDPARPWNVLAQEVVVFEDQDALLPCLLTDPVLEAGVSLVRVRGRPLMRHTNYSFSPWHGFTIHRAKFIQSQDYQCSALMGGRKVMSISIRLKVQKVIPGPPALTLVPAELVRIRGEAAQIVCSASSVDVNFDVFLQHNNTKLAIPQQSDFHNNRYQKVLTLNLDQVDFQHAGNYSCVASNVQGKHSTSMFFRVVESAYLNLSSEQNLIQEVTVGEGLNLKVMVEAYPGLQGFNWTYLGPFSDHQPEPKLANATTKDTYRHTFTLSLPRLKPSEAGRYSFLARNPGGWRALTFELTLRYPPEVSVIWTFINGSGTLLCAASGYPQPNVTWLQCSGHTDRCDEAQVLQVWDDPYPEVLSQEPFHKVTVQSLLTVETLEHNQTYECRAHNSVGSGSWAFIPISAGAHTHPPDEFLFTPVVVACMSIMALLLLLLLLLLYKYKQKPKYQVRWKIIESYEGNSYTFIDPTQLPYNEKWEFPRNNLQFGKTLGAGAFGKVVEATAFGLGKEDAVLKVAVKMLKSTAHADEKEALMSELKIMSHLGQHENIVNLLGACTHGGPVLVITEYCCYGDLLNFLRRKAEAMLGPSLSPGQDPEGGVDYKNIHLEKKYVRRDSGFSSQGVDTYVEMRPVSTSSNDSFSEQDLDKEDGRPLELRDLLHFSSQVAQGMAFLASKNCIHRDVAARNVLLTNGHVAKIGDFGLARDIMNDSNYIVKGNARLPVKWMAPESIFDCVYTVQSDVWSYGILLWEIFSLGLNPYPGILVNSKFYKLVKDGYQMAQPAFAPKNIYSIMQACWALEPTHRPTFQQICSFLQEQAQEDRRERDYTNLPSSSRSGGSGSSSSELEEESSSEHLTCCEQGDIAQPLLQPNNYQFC
MAP kinase-interacting serine/threonine-protein kinase 2, sequence (Q9HBH9 whole entry): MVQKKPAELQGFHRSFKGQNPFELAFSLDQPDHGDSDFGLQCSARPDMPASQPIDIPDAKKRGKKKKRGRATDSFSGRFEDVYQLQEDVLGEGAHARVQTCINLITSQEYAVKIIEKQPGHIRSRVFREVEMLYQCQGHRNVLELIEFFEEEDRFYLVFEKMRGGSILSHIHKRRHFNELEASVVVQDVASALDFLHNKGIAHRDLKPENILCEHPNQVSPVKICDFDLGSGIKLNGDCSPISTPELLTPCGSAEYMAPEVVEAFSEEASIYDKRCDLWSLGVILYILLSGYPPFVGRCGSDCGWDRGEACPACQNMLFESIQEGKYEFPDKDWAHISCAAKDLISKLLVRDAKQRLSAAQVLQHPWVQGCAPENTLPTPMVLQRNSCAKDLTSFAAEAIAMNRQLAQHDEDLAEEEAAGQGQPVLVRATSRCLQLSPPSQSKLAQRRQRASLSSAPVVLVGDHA
Serine/threonine-protein kinase SIK2, sequence (Q9H0K1 whole entry, the tested form may be a part): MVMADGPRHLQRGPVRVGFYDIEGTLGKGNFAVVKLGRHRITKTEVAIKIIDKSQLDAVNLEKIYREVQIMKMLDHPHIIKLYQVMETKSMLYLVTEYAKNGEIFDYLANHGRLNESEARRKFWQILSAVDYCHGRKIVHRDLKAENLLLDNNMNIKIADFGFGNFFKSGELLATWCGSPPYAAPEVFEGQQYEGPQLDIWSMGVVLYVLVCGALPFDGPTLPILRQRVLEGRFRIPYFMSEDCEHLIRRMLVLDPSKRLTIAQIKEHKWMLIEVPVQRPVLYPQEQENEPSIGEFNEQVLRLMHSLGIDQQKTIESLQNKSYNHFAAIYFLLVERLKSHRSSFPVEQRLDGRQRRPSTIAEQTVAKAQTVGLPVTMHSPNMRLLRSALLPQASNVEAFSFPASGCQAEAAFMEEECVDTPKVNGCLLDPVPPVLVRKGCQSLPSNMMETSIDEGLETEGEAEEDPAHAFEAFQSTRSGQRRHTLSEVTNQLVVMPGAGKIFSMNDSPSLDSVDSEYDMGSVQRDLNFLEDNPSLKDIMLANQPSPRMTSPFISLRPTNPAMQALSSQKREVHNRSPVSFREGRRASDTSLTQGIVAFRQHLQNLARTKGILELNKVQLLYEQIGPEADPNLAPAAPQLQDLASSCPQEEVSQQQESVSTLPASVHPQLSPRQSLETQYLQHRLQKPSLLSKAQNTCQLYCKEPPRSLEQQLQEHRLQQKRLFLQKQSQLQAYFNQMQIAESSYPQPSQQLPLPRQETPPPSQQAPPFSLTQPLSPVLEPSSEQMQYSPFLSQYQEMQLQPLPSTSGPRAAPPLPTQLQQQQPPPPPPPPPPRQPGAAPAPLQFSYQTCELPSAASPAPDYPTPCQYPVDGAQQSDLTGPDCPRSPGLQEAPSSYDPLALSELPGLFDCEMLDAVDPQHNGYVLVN
Serine/threonine-protein kinase 17B, sequence (O94768 whole entry): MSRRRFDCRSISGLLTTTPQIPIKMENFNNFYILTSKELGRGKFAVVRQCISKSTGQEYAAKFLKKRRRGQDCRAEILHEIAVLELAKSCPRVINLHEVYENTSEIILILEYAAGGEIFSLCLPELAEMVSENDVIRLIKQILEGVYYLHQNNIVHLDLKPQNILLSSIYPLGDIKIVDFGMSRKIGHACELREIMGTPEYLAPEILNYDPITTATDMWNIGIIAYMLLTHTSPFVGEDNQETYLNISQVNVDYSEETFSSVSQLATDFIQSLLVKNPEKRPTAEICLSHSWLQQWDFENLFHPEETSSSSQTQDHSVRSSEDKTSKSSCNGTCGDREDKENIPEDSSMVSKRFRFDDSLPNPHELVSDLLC

With O=C(NCCCNc1ccnc(Nc2cccc(NC(=O)N3CCCC3)c2)n1)C1CCC1 the % control [1] was 56%, the IC50 [2] was > 10000 nM and the IC50 [3] was 2310 nM. The Peff [4] was 8.24 10^-8cm/s, the IC50 [5] was 481 nM and the IC50 [6] was > 10000 nM. For the same molecule, the IC50 [7] was 325 nM, the Kinetic solubility [8] was 169 µM and the IC50 [9] was 390 nM. For the same molecule, the IC50 [10] was 720 nM, the IC50 [11] was 161 nM and the IC50 [12] was > 10000 nM. It also gave an IC50 [13] of 769 nM.

In the case of NS(=O)(=O)c1ccc(CNc2ccnc(Nc3cccc(NC(=O)N4CCCC4)c3)n2)cc1, the IC50 [14] is reported as > 10000 nM, the IC50 [2] is reported as > 10000 nM and the % control [15] is reported as 62%. For the same molecule, the IC50 [3] was > 10000 nM, the Peff ([4]; BLD = below limit of detection) was “Bld” and the IC50 [16] was 305 nM. For the same molecule, the IC50 [6] was > 10000 nM, the IC50 [17] was > 10000 nM and the Kinetic solubility [8] was 147 µM. For the same molecule, the IC50 [10] was 33 nM and the IC50 [12] was > 10000 nM.
